Sampled rows, rich in hits. Any-hit rate of the full collection: about 5.8%.
IDH1 mut inh: IDH1 R132H (human) inhibition; inhibition, % at 10 µM; AID 624101; actives 0.18% (n = 70,000); IDH1 R132H reductase, diaphorase/resazurin fluorescence, 60 min; O75874; in the data active means inhibition above about 34%
Target sequence (O75874 whole entry R132H): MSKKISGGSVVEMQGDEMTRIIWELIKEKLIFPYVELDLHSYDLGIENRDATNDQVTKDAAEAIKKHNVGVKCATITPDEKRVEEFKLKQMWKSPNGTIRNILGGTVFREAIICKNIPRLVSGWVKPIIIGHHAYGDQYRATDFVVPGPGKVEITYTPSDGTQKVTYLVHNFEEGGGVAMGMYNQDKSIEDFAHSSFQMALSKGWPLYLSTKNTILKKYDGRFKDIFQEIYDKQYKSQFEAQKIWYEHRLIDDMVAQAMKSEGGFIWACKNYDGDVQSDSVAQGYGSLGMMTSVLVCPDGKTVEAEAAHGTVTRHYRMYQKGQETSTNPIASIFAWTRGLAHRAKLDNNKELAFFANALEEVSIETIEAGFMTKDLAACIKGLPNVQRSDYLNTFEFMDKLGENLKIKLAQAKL
Pf Dd2 inh: blocks growth of Plasmodium falciparum Dd2 parasites. P. falciparum Dd2 growth, SYBR Green, 72 h; active compounds read low. activity change, % at 10 µM. actives 2.3% (n = 94,000). AID 1159554; in the data active means activity change below about -80%
GASC1 inh: inhibitors of human demethylase GASC-1 KDM4C; Q9H3R0; GST-KDM4C 2-372, H3K9me3 peptide, LANCE TR-FRET; inhibition, % at 12.5 µM; actives 0.15% (n = 96,000);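 active means mean replicate inhibition above about 25%, with at least 55% of replicates also reaching it, limit read from the data, passing the limit was not always enough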
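Material: GST-tagged GASC-1 (JMJD2C) catalytic fragment, aa 2-372 / Quantity: enzyme final amount 10 nM / Medium: HEPES buffer, pH 7.5, plus ascorbate / Doses: one test concentration per compound / Incubation: 30 min reaction, 60 min detection, RT / Measured by: LANCE TR-FRET / Read-out: inhibition from TR-FRET ratio decrease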
T cruzi growth: blocks T. cruzi growth in NIH3T3 culture; inhibition, % at 8.34 µM; T. cruzi beta-gal in NIH3T3, GalScreen luminescence, 90 h; actives 5.9% (n = 77,000); AID 624255;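 active means mean inhibition above about 93%, with at least 55% of replicates each passing it, limit read from the data, passing the limit was not always enough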
A number is an active result; n = inactive; x = not tested or not shown; ! = not confirmed by another sample.

SMILES	IDH1 mut inh	Pf Dd2 inh	GASC1 inh	T cruzi growth
COc1ccc2c3c([nH]c2c1)[C@H](CO)N(Cc1cccc(Cl)c1)CC31CN(C(C)=O)C1	x	-83	n	x
C/C=C/c1ccccc1[C@@H]1[C@H](C#N)N(c2ncc(CC)s2)[C@H]1CO	x	n	n	x
COc1ccc(S(=O)(=O)Nc2ccc3c(c2)CC(=O)N([C@H](C)CO)C[C@H](C)[C@@H](CN(C)S(=O)(=O)c2ccc(F)cc2)O3)cc1	n	n	27.1	n
COc1ccc(CN2CCN(Cc3cccc(OC)c3OC)CC2)c(OC)c1	n	x	x	x
Cc1ccc(S(=O)(=O)N(C)C[C@H]2OCCCC[C@H](C)Oc3ccc(NC(=O)NC4CCCCC4)cc3C(=O)N([C@@H](C)CO)C[C@H]2C)cc1	x	-86.1	n	n
N#C[C@@H]1[C@@H](c2ccc(C#Cc3cccc(F)c3)cc2)[C@@H](CO)N1C(=O)C1CC1	x	n	n	n
COCCCNC(=O)c1cc(-c2ccccn2)nc2ccc(Br)cc12	n	x	x	x
Cc1cc(C)cc(NC(=O)CN(c2ccccc2F)S(C)(=O)=O)c1	n	x	x	x
O=C1C(=O)N(Cc2ccco2)C(c2ccccc2)C1C(=O)c1cccs1 (centres undefined)	n	x	x	x
COc1ccc2c3c(n(C)c2c1)[C@@H](CO)NCC31CCN(Cc2ccc(-c3ccccn3)cc2)CC1	x	-88	n	x
CCCNC(=O)N1CC2(CN(Cc3ccc(OC)cc3)C2)c2c(n(C)c3cc(OC)ccc23)[C@H]1CO	x	-80.5	n	x
CO[C@@H]1CN(C)C(=O)c2ccc(NC(=O)C3CCC3)cc2OC[C@@H](C)N(CC2CCCCC2)C[C@H]1C	x	-83	n	x
COc1cccc(S(=O)(=O)N2CCCCN3[C@@H](CO)[C@@H](c4ccc(C#CCC(C)C)cc4)[C@@H]3C2)c1	x	-84	n	n
Cc1ccccc1-c1ccc([C@@H]2[C@@H](CO)N3CCCCN(C(=O)Nc4ccc(F)cc4)C[C@@H]23)cc1	x	n	n	n
C[C@H](CO)N1C[C@H](C)[C@@H](CN(C)Cc2cncnc2)Oc2ncc(/C=C/c3ccccc3)cc2C1=O	79.1	n	51.8	n
O=C(N/N=C/c1cc(Cl)cc(Cl)c1O)c1ccccc1O	n	x	x	x
COc1ccc(S(=O)(=O)N(C)C[C@H]2OCCCC[C@H](C)Oc3ccc(NS(=O)(=O)c4cccs4)cc3C(=O)N([C@@H](C)CO)C[C@H]2C)cc1	n	-83	n	n
COCC(=O)N1[C@@H](C#N)[C@H](c2ccccc2-c2ccccc2)[C@@H]1CO	x	-86.2	n	x
Cc1noc(C)c1NC(=O)N(C)C[C@H]1Oc2c(NC(=O)CCCCCC(=O)Nc3ccccc3N)cccc2C(=O)N([C@@H](C)CO)C[C@H]1C	x	-85.8	n	x
COc1cccc(NC(=O)C(C)N(c2cc(C)cc(C)c2)S(C)(=O)=O)c1 (centres undefined)	n	x	x	x
C[C@H](CO)N1C[C@H](C)[C@@H](CN(C)Cc2ccccc2)Oc2ccc(NC(=O)NC3CCCCC3)cc2C1=O	x	n	n	n
CCCCN(CC)C(=O)Cn1c(=O)n(Cc2ccccc2Cl)c(=O)c2cc(OC)c(OC)cc21	n	x	x	x
COc1ccc(NC(=O)CSc2ncnc3scc(-c4ccccc4)c23)c([N+](=O)[O-])c1	n	x	x	x
C[C@H]1CCCCO[C@@H](CN(C)Cc2ccccc2)[C@@H](C)CN([C@@H](C)CO)C(=O)c2cc(NC(=O)Nc3ccc(C(F)(F)F)cc3)ccc2O1	n	-86	n	n
CCC(=O)N1CC2(C1)CN(Cc1ccc(Cl)cc1)[C@@H](CO)c1[nH]c3cc(OC)ccc3c12	x	-90	n	x
SMILES	IDH1 mut inh	Pf Dd2 inh	GASC1 inh	T cruzi growth
Fc1cccc(-c2ccc(C3[C@@H]4CN(Cc5ccccc5F)C[C@H]3N4)cc2)c1 (some centres undefined)	x	n	n	x
O=C(C1c2ccccc2C(=O)N2CCc3ccccc3C12)N1CCCC1 (centres undefined)	n	x	x	x
C[C@H](CO)N1C[C@H](C)[C@H](CN(C)S(=O)(=O)c2ccc(Cl)cc2)OCc2ccccc2-c2c(n(C)c3ccccc23)C1=O	x	-93.6	x	x
C[C@@H]1CN([C@H](C)CO)C(=O)c2cccc(NC(=O)Nc3cccc4ccccc34)c2O[C@@H]1CN(C)S(=O)(=O)c1ccccc1	x	-81	n	n
C[C@@H]1CN([C@H](C)CO)C(=O)c2cccc(NC(=O)CCCCCC(=O)Nc3ccccc3N)c2O[C@@H]1CN(C)Cc1ccc2c(c1)OCO2	n	-85	n	x
N#Cc1ccc(-c2ccc(C3[C@@H]4CN(C(=O)c5ccncc5)C[C@H]3N4)cc2)cc1 (some centres undefined)	x	n	39!	x
COCC(=O)N1CCCCN2[C@H](C1)[C@H](c1ccc(C#Cc3ccccc3)cc1)[C@@H]2CO	x	n	n	n
C[C@H]1CN([C@@H](C)CO)C(=O)c2c(c3ccccc3n2C)-c2ccccc2CO[C@@H]1CN(C)S(=O)(=O)c1ccc(Cl)cc1	x	-84.8	n	n
Cn1c(SCC(=O)Nc2cc(C(F)(F)F)ccc2Cl)nnc1-c1cnccn1	n	x	x	x
CCCNC(=O)Nc1ccc2c(c1)OC[C@@H](C)N(C(=O)C1CCC1)C[C@@H](C)[C@@H](OC)CN(C)C2=O	85	x	62	n
C[C@H]1CN([C@@H](C)CO)C(=O)Cc2cc(NC(=O)CCCCCC(=O)Nc3ccccc3N)ccc2O[C@H]1CN(C)Cc1ccc(Oc2ccccc2)cc1	x	-84.9	n	n
Cc1ccccc1-c1nc(S(=O)(=O)c2ccc(Cl)cc2)c(NCc2cccnc2)o1	n	x	x	x
COc1ccc2c3c(n(C)c2c1)[C@@H](CO)N(C(=O)c1ccc(F)cc1)CC31CCN(C(=O)Nc2ccc(F)cc2)CC1	x	-86.7	n	x
C/C=C/c1ccc2c(c1)O[C@H](CN(C)CCC)[C@H](C)CN([C@H](C)CO)S2(=O)=O	84	n	43	n
O=C(CSc1n[nH]c(-c2ccccc2Cl)n1)c1ccc(O)c(O)c1	n	x	x	x
COc1ccc(NC(=O)Nc2cccc3c2O[C@H](CN(C)Cc2ccc(C(=O)Nc4ccccc4N)cc2)[C@@H](C)CN([C@@H](C)CO)C3=O)cc1	x	-88.2	n	n
CC(=O)c1c(C)oc(NC(=O)Cn2cnc3ccccc3c2=O)c1C#N	n	x	x	x
C[C@H]1CCCCO[C@H](CN(C)Cc2ccc(Cl)c(Cl)c2)[C@@H](C)CN([C@@H](C)CO)C(=O)c2cc(NC(=O)Cc3ccccc3)ccc2O1	x	-85.2	n	n
COc1ccccc1CN1C[C@@H]2N[C@H](C1)C2c1ccc(-c2ccc(C#N)cc2)cc1 (some centres undefined)	x	-82!	n	x
COc1cccc(S(=O)(=O)N(C)C[C@H]2Oc3ncc(-c4cccc(C(=O)N(C)C)c4)cc3C(=O)N([C@H](C)CO)C[C@@H]2C)c1	n	-84	n	n
C[C@H]1CN([C@@H](C)CO)C(=O)Cc2cc(NC(=O)Nc3ccccc3)ccc2O[C@@H]1CN(C)Cc1ccc2c(c1)OCO2	n	n	n	n
O=C(C[C@H]1C[C@@H]2c3cc(NC(=O)c4ccc5c(c4)OCO5)ccc3O[C@@H]2[C@@H](CO)O1)NCc1cc(F)ccc1F	n	n	n	n

Compound activity deposited in PubChem BioAssay by Broad Institute.
